{"source": "ChEMBL document CHEMBL3868612", "about": "“Discovery of a potent and selective ROMK inhibitor with improved pharmacokinetic properties based on an octahydropyrazino[2,1-c][1,4]oxazine scaffold” (Bioorg Med Chem Lett, 2016)", "key": {"[1]": {"test": "Stability in rhesus monkey hepatocytes assessed as compound remaining at 90 mins", "assay_type": "ADME, cell-based, Macaca mulatta, Hepatocyte", "conditions": "read-out: Stability"}, "[2]": {"target": "T1, ATP-sensitive inward rectifier potassium channel 10 (Homo sapiens, UniProt P78508)", "T1 sequence (P78508 whole entry)": "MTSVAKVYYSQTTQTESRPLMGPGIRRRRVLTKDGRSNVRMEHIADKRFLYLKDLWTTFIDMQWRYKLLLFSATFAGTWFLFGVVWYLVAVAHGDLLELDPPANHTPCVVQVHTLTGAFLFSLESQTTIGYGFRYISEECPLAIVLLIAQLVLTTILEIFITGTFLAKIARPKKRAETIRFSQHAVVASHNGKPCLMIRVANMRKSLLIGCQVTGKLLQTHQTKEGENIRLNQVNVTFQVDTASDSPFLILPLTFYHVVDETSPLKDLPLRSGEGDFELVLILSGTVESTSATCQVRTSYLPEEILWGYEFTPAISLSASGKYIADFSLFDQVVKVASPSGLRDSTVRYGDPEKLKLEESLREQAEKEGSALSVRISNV", "test": "Inhibition of Kir4.1 (unknown origin)"}, "[3]": {"test": "Stability in rhesus monkey microsomes assessed as compound remaining at 45 mins", "assay_type": "ADME, Macaca mulatta, Microsome", "conditions": "read-out: Stability"}, "[4]": {"target": "Sodium channel protein type 5 subunit alpha (Homo sapiens, UniProt Q14524)", "sequence (Q14524 whole entry)": "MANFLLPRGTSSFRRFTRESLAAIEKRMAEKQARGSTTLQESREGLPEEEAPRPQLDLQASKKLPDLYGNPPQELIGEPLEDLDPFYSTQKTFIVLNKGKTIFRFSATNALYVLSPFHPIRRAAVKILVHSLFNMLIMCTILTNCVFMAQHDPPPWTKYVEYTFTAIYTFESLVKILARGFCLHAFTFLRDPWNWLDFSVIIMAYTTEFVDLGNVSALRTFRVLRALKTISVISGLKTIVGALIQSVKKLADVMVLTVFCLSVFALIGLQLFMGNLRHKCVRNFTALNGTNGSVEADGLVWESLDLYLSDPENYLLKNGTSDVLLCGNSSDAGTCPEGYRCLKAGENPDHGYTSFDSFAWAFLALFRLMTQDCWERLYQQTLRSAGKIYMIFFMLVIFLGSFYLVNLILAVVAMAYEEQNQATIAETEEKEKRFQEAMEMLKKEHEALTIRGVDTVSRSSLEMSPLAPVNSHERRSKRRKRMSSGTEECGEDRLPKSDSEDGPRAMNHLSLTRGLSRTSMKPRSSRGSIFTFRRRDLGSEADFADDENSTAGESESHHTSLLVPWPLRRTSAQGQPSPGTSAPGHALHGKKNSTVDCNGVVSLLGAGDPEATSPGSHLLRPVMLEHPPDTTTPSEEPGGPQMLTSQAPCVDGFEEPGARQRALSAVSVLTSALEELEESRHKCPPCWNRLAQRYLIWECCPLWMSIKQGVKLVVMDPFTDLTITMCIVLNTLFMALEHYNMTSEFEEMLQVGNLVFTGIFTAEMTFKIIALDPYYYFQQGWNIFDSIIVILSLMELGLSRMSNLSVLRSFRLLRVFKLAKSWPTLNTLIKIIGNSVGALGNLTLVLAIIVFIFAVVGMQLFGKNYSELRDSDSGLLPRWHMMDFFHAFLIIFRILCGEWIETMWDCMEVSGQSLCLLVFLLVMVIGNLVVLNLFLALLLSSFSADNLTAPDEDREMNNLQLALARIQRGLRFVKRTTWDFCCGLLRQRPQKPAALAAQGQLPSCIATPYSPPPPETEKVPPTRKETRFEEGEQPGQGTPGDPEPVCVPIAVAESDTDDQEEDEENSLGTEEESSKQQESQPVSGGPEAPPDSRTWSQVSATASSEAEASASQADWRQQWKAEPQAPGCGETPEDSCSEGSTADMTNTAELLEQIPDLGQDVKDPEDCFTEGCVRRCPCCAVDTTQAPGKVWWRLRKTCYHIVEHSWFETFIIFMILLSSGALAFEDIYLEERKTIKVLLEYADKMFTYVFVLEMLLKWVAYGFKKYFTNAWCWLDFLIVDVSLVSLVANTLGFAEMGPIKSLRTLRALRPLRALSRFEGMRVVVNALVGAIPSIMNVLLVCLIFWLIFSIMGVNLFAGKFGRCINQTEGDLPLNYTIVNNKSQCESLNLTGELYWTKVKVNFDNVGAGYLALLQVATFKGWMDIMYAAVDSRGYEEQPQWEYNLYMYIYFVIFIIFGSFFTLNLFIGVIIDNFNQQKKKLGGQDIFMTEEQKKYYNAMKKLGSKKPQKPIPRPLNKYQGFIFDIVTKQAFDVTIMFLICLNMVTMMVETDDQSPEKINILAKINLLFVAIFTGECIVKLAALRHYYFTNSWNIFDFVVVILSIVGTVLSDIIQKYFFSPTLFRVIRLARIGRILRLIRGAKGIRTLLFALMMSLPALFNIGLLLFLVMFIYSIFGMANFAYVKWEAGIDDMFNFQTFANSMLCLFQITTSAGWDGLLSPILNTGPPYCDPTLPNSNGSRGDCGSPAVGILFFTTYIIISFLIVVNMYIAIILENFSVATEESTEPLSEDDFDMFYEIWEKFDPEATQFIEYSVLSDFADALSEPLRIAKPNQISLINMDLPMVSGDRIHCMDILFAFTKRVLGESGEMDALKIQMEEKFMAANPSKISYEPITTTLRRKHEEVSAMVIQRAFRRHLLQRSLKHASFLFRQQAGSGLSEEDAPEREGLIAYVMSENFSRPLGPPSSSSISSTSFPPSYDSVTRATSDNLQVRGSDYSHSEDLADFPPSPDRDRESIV", "test": "Inhibition of Nav1.5 (unknown origin)"}, "[5]": {"tested_on": "Rattus norvegicus", "test": "Antihypertensive activity in […] rat model assessed as change in systolic blood pressure at 10 mg/kg, po administered qd measured on day 3", "assay_type": "functional", "procedure,_shortened": "(§1)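 Spontaneously hypertensive rats were dosed orally once daily for 3 days. Systolic blood pressure change was read on day 3 relative to vehicle, with n = 5 per group.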"}, "[6]": {"target": "Cytochrome P450 2C9 (Homo sapiens, UniProt P11712)", "sequence (P11712 whole entry)": "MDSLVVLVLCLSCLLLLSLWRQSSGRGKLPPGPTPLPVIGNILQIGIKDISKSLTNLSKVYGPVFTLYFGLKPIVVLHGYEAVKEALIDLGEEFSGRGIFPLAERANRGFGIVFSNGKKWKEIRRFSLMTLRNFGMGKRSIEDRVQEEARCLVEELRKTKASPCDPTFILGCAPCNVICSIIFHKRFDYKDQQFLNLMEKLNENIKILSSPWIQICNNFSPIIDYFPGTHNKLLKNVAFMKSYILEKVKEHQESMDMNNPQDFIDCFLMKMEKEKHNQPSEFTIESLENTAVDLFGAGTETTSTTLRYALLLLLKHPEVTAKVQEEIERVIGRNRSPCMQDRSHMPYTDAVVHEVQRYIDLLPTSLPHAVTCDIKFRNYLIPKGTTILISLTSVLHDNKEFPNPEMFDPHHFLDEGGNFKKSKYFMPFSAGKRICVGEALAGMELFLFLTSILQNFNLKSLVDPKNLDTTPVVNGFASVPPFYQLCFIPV", "test": "Inhibition of CYP2C9 (unknown origin)", "assay_type": "ADME"}, "[7]": {"test": "Half life in Beagle dog at 1 mg/kg, iv or 2 mg/kg, po administered qd", "assay_type": "ADME, organism-based, Canis lupus familiaris", "conditions": "in vivo"}, "[8]": {"target": "Voltage-dependent L-type calcium channel subunit alpha-1C (Homo sapiens, UniProt Q13936)", "sequence (Q13936 whole entry)": "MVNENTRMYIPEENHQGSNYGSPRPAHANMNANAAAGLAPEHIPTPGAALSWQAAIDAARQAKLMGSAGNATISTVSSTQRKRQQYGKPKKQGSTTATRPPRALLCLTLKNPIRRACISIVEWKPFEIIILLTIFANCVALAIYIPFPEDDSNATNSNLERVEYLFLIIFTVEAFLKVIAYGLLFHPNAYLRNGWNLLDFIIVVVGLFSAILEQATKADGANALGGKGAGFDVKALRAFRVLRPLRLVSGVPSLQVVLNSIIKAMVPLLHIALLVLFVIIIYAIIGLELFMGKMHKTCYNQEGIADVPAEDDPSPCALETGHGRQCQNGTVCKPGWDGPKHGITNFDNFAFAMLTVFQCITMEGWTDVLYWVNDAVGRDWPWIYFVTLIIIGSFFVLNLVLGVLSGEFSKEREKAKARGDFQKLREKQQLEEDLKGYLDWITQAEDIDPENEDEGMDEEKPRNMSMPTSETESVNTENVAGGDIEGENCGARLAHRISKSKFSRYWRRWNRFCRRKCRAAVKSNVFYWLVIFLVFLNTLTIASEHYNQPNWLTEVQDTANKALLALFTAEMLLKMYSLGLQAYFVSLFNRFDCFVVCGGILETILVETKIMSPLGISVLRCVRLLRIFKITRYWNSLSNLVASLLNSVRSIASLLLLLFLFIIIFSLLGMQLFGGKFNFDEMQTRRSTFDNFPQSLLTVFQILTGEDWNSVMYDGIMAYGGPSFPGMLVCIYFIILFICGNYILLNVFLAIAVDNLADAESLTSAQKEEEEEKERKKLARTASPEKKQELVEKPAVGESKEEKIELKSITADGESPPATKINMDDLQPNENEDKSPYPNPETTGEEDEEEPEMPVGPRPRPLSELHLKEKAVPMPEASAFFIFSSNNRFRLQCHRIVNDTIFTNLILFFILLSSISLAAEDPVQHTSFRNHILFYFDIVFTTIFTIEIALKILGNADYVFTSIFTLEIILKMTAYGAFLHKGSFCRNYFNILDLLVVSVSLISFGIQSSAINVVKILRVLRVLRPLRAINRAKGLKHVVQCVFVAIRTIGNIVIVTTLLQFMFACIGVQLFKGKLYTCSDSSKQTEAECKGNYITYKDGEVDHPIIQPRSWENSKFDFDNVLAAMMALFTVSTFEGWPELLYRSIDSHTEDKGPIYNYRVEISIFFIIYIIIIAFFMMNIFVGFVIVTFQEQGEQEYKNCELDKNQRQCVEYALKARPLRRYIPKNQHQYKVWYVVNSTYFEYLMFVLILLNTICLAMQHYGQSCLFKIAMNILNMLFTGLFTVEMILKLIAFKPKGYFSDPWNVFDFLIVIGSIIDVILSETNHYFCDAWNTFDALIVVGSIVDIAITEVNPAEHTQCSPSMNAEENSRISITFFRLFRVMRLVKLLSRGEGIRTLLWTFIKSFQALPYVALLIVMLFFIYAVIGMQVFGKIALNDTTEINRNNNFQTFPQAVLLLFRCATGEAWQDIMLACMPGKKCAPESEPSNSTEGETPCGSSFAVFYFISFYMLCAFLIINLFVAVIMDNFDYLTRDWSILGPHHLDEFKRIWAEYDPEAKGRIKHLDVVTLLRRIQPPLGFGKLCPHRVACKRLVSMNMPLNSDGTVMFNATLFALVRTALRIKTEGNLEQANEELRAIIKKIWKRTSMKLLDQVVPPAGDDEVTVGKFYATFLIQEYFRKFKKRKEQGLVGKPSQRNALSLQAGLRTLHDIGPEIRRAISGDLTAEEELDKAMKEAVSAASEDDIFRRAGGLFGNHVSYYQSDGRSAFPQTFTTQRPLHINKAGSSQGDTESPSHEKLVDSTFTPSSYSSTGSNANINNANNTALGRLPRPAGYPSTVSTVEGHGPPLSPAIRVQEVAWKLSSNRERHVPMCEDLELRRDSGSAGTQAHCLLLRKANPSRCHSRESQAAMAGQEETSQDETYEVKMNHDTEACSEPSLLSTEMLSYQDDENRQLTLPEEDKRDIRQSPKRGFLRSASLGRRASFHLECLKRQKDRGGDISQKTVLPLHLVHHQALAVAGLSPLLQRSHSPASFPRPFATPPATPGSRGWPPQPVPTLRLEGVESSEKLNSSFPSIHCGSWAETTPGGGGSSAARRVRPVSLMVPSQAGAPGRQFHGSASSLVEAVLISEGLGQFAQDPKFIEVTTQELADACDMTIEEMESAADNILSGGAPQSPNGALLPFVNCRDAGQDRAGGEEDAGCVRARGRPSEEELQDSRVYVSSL", "test": "Inhibition of Cav1.2 (unknown origin)"}, "[9]": {"tested_on": "Rattus norvegicus", "test": "Antihypertensive activity in […] rat model assessed as increase in diuresis at 30 mg/kg, po qd measured on day 1 post dose relative to control", "assay_type": "functional", "procedure,_shortened": "(§2)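 Spontaneously hypertensive rats dosed orally once daily for 3 days at 3, 10 and 30 mg/kg (reference diuretic at 25 mg/kg); 24 h urine output on day 1 expressed as fold increase over vehicle-treated rats; n = 5 per group.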"}, "[10]": {"tested_on": "Rattus norvegicus", "test": "Antihypertensive activity in […] rat model assessed as increase in diuresis at 25 mg/kg, po qd measured on day 1 post dose relative to control", "assay_type": "functional", "procedure,_shortened": "as §2"}, "[11]": {"test": "Oral bioavailability in Beagle dog at 2 mg/kg administered qd", "assay_type": "ADME, organism-based, Canis lupus familiaris", "conditions": "in vivo"}, "[12]": {"test": "Stability in dog microsomes assessed as compound remaining at 45 mins", "assay_type": "ADME, Canis lupus familiaris, Microsome", "conditions": "read-out: Stability"}, "[13]": {"test": "Dose normalized AUC in rhesus monkey at 2 mg/kg, po administered qd", "assay_type": "ADME, organism-based, Macaca mulatta", "conditions": "in vivo"}, "[14]": {"tested_on": "Rattus norvegicus", "test": "Antihypertensive activity in […] rat model assessed as increase in diuresis at 3 mg/kg, po qd measured on day 1 post dose relative to control", "assay_type": "functional", "procedure,_shortened": "as §2"}, "[15]": {"target": "Somatostatin receptor type 2 (Homo sapiens, UniProt P30874)", "sequence (P30874 whole entry)": "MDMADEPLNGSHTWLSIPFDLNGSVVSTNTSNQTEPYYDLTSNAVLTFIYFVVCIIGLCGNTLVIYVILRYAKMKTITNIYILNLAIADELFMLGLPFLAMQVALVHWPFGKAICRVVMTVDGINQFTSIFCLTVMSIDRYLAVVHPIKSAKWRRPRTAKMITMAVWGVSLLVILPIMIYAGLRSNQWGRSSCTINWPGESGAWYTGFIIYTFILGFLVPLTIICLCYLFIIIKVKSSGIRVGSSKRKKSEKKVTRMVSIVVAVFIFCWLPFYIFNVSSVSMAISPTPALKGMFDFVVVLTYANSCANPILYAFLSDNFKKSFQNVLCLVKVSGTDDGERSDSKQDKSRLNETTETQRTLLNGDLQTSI", "test": "Inhibition of Somatostatin receptor type 2 (unknown origin) by radioligand binding assay"}, "[16]": {"test": "Oral bioavailability in Sprague-Dawley rat at 2 mg/kg", "assay_type": "ADME, organism-based", "conditions": "in vivo"}, "[17]": {"target": "Cytochrome P450 2D6 (Homo sapiens, UniProt P10635)", "test": "Inhibition of CYP2D6 (unknown origin)", "assay_type": "ADME"}, "[18]": {"test": "Half life in rhesus monkey at 1 mg/kg, iv or 2 mg/kg, po administered qd", "assay_type": "ADME, organism-based, Macaca mulatta", "conditions": "in vivo"}, "[19]": {"test": "Stability in human hepatocytes assessed as compound remaining at 90 mins", "assay_type": "ADME, cell-based, Hepatocyte", "conditions": "read-out: Stability"}, "[20]": {"test": "Apparent permeability in pig LLC-PK1 cells", "assay_type": "ADME, cell-based, Sus scrofa"}, "[21]": {"test": "Cardiotoxicity in anesthetized cardiovascular guinea pig model assessed as change in QTc interval administered as iv infusion", "assay_type": "toxicity, organism-based, Cavia porcellus, Heart", "conditions": "in vivo", "procedure,_shortened": "(§3)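 Anesthetized guinea pig cardiovascular model, n = 3. The compound was given by IV infusion while the QTc interval was monitored. Unbound plasma concentration was taken as the maximal average peak value.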"}, "[22]": {"test": "Unbound fraction in dog plasma", "assay_type": "ADME, cell-free, Canis lupus familiaris"}, "[23]": {"test": "Unbound fraction in rhesus monkey plasma", "assay_type": "ADME, cell-free, Macaca mulatta"}, "[24]": {"tested_on": "Rattus norvegicus", "test": "Antihypertensive activity in […] rat model assessed as change in systolic blood pressure at 3 mg/kg, po administered qd measured on day 3", "assay_type": "functional", "procedure,_shortened": "as §1"}, "[25]": {"tested_on": "Rattus norvegicus", "test": "Antihypertensive activity in […] rat model assessed as change in systolic blood pressure at 30 mg/kg, po administered qd measured on day 3", "assay_type": "functional", "procedure,_shortened": "as §1"}, "[26]": {"test": "Half life in Sprague-Dawley rat at 1 mg/kg, iv or 2 mg/kg, po", "assay_type": "ADME, organism-based", "conditions": "in vivo"}, "[27]": {"test": "Maximum free plasma concentration in iv dosed anesthetized cardiovascular guinea pig model", "assay_type": "ADME, organism-based, Cavia porcellus", "conditions": "in vivo", "procedure,_shortened": "as §3"}, "[28]": {"target": "T2, Inward rectifier potassium channel 2 (Homo sapiens, UniProt P63252)", "T2 sequence (P63252 whole entry)": "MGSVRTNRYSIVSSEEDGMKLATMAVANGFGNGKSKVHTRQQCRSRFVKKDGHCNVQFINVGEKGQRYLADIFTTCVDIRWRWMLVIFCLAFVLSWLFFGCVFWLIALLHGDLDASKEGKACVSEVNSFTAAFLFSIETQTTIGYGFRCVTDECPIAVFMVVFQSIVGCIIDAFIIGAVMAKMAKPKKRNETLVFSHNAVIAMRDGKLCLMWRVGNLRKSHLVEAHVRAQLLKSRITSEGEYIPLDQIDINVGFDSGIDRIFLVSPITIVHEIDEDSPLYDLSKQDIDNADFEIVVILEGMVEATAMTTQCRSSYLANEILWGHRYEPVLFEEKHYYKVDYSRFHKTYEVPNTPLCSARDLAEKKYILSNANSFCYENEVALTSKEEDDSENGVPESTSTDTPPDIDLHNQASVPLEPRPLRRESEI", "test": "Inhibition of Kir2.1 (unknown origin)"}, "[29]": {"test": "Dose normalized AUC in Beagle dog at 2 mg/kg, po administered qd", "assay_type": "ADME, organism-based, Canis lupus familiaris", "conditions": "in vivo"}, "[30]": {"test": "Stability in human microsomes assessed as compound remaining at 45 mins", "assay_type": "ADME, Microsome", "conditions": "read-out: Stability"}, "[31]": {"target": "Voltage-gated inwardly rectifying potassium channel KCNH2 (Homo sapiens, UniProt Q12809)", "test": "Inhibition of human ERG by electrophysiology method"}, "[32]": {"tested_on": "Rattus norvegicus", "test": "Antihypertensive activity in […] rat model assessed as change in systolic blood pressure at 25 mg/kg, po administered qd measured on day 3", "assay_type": "functional", "procedure,_shortened": "as §1"}, "[33]": {"test": "Stability in rat microsomes assessed as compound remaining at 45 mins", "assay_type": "ADME, Microsome", "conditions": "read-out: Stability"}, "[34]": {"test": "Oral bioavailability in rhesus monkey at 2 mg/kg, qd", "assay_type": "ADME, organism-based, Macaca mulatta", "conditions": "in vivo"}, "[35]": {"test": "Unbound fraction in human plasma", "assay_type": "ADME, cell-free"}}, "data": [{"smiles": "Cc1c([C@@H]2CN3CCN(C(=O)Cc4ccc(-n5cnnn5)cn4)C[C@H]3CO2)ccc(F)c1C#N", "values": [{"measurement": "remaining at 1.5 h", "setting": "[1]", "result": 92, "unit": "%"}, {"measurement": "IC50", "setting": "[2]", "result": "> 100", "unit": "µM"}, {"measurement": "remaining at 0.75 h", "setting": "[3]", "result": 72, "unit": "%"}, {"measurement": "IC50", "setting": "[4]", "result": "> 30", "unit": "µM"}, {"measurement": "Activity", "setting": "[5]", "result": -16, "unit": "mmHg"}, {"measurement": "IC50", "setting": "[6]", "result": "> 50", "unit": "µM"}, {"measurement": "half-life", "setting": "[7]", "result": 17.3, "unit": "h"}, {"measurement": "IC50", "setting": "[8]", "result": "> 30", "unit": "µM"}, {"measurement": "fold change (FC)", "setting": "[9]", "result": 1.8}, {"measurement": "fold change (FC)", "setting": "[10]", "result": 1.05}, {"measurement": "bioavailability", "setting": "[11]", "result": 100, "unit": "%"}, {"measurement": "remaining at 0.75 h", "setting": "[12]", "result": 82, "unit": "%"}, {"measurement": "AUC/dose", "setting": "[13]", "result": 6, "unit": "µM·kg·h/mg"}, {"measurement": "fold change (FC)", "setting": "[14]", "result": 1.4}, {"measurement": "IC50", "setting": "[15]", "result": 4.1, "unit": "µM"}, {"measurement": "bioavailability", "setting": "[16]", "result": 46, "unit": "%"}, {"measurement": "IC50", "setting": "[17]", "result": "> 50", "unit": "µM"}, {"measurement": "half-life", "setting": "[18]", "result": 5, "unit": "h"}, {"measurement": "remaining at 1.5 h", "setting": "[19]", "result": 99, "unit": "%"}, {"measurement": "Papp", "setting": "[20]", "result": "Permeable"}, {"measurement": "Activity", "setting": "[21]", "result": "Non-Toxic"}, {"measurement": "fraction unbound", "setting": "[22]", "result": 0.52}, {"measurement": "fraction unbound", "setting": "[23]", "result": 0.6}, {"measurement": "Activity", "setting": "[24]", "result": -9, "unit": "mmHg"}, {"measurement": "Activity", "setting": "[25]", "result": -16, "unit": "mmHg"}, {"measurement": "half-life", "setting": "[26]", "result": 1.5, "unit": "h"}, {"measurement": "Cp(f)max", "setting": "[27]", "result": 83, "unit": "µM"}, {"measurement": "IC50", "setting": "[28]", "result": "> 100", "unit": "µM"}, {"measurement": "AUC/dose", "setting": "[29]", "result": 16.7, "unit": "µM·kg·h/mg"}, {"measurement": "remaining at 0.75 h", "setting": "[30]", "result": 89, "unit": "%"}, {"measurement": "IC50", "setting": "[31]", "result": 20.3, "unit": "µM"}, {"measurement": "Activity", "setting": "[32]", "result": -12, "unit": "mmHg"}, {"measurement": "remaining at 0.75 h", "setting": "[33]", "result": 85, "unit": "%"}, {"measurement": "bioavailability", "setting": "[34]", "result": 67, "unit": "%"}, {"measurement": "fraction unbound", "setting": "[35]", "result": 0.58}]}]}
